Assay outcomes (PubChem)
This is a sample that favours compounds with a hit; in the whole collection about 3.5% have one here.
MrgX1 agonist – activates human MrgX1 receptor signaling | Q96LB2 | MrgX1-HEK293 cells, Fluo-4 calcium fluorescence, agonist mode; stronger effect = higher value | B-score at 10 µM | hit rate 0.44% among 310,000 | AID 588627;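 active = calcium response B-score plate-corrected fluorescence ratio at least 3 library SD, with starting fluorescence B-score inside 5 SD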
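System – MrgX1-expressing HEK293 cells · Incubation – cells plated overnight, dye loaded 0.5 h 37 °C, 0.5 h room temperature · Technique – kinetic Fluo-4 NW fluorescence of intracellular calcium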
RGS4 block – inhibitors of human RGS4; P49798; HEK293 M3R/RGS4 inducible, Fluo-4 calcium flux; stronger effect = higher value; triggered by carbachol at its EC20; B-score at 10 µM; hit rate 0.45% among 310,000; AID 463165;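 active = B-score, a plate-corrected calcium signal, over three deviations above library mean, with baseline fluorescence within five deviations of library mean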;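 also: RGS4 expression induced by doxycycline in cells with stable M3 receptor; B-score is computed from the integrated fluorescence ratio over baseline after carbachol; higher B-score means a larger calcium signal and so more RGS4 inhibition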
Target sequence (P49798 whole entry, looked up): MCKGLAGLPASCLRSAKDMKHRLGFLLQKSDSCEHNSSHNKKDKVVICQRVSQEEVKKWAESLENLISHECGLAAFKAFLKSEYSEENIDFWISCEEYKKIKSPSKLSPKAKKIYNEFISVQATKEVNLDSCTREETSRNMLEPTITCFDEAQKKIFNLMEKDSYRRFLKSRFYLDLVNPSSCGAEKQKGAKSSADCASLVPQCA
MrgX1 allo act – human MrgX1 positive allosteric modulation, primary screen | B-score at 10 µM | hit rate 0.63% among 310,000 | MrgX1-HEK293, Fluo-4 calcium flux, FDSS; stronger effect = higher value;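 active = plate-corrected calcium response at least 3 library SD above typical, normal starting fluorescence, not activating the receptor alone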;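 also: compound read alongside a low EC10 to EC30 dose of BAM8-22 agonist; peak minus trough fluorescence over baseline measured at the second addition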
RGS4 pot – potentiators or activators of RGS4 | AID 463111 | hit rate 0.92% among 310,000 | B-score at 10 µM | HEK293 M3R/inducible RGS4, carbachol calcium flux Fluo4; stronger effect = lower value;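 active = B-score of the integrated calcium signal more than 4 SD below the library mean, with starting fluorescence not abnormally high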;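 also: negative B-score means reduced calcium response which marks RGS4 activation or potentiation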
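Assay system: HEK293 FlpIn-TREx cells, stable M3R, doxycycline-inducible RGS4 / Probe or stimulus: carbachol, ECmax concentration / Times: overnight RGS4 induction, 30 min dye load 37 °C, 20 min compound RT / Signal: kinetic calcium fluorescence imaging with Fluo4-AM dye, 2 µM / Measure: Agonist-evoked peak-minus-minimum fluorescence over baseline, integrated ratio, B score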
MrgX1 antag – blocks BAM8-22 activation of human MrgX1 receptor; Q96LB2; MRGX1-HEK293 calcium flux, Fluo-4, BAM8-22 antagonism; stronger effect = lower value; B-score at 10 µM; hit rate 1.3% among 310,000; AID 588676;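 active = calcium-response B-score plate-corrected more than 3 library SD below zero, starting fluorescence within 5 deviations, no agonist response on first addition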;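 also: peak minus trough fluorescence over baseline after final BAM8-22 challenge near maximal dose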
RGS4 block valid – RGS4 inhibitor validation | HEK293 M3R/RGS4, carbachol calcium Fluo-4 fluorescence; carbachol added at its EC20; 0 = buffer wells, 100 = carbachol control | hit rate 65% among 1,700 | shares compounds with RGS4 block | calcium response, % at 10 µM;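 active = duplicate-averaged calcium response above the buffer-only control mean plus 5 SD of those controls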;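 also: integrated fluorescence ratio F max minus min over baseline F0; higher response in RGS4-induced cells means RGS4 inhibition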
RGS4 uninduced – non-induced cell nonspecific activity of RGS4 inhibitors; HEK293 M3R non-induced, carbachol calcium Fluo-4; submaximal (EC20) carbachol stimulus; buffer wells 0%, carbachol control wells 100%; hit rate 20% among 1,900; activity (percent), % at 10 µM; shares compounds with RGS4 block; call rule not given here;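 also: RGS4 induction absent so cells express M3R without RGS4; higher means more calcium signal and flags a non-specific hit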
RGS4 inh ctr2 – second RGS4 inhibitor counter-screen in uninduced cells lacking carbachol | hit rate 22% among 1,900 | AID 493001 | HEK293 M3R/RGS4 non-induced, Fluo-4 calcium, no carbachol; normalised: buffer wells 0%, carbachol wells 100% | shares compounds with RGS4 block | calcium response (agonist-mode artifact), % at 10 µM;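 active = duplicate-averaged calcium rise in uninduced cells above buffer wells' mean plus 5 SD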
Starred values were filed as active, the others as inactive; i = inactive; . = no result given.

SMILES	MrgX1 agonist	RGS4 block	MrgX1 allo act	RGS4 pot	MrgX1 antag	RGS4 block valid	RGS4 uninduced	RGS4 inh ctr2
CCOC(=O)C(C)/C(C)=N/NC(N)=S (stereo not given)	i	17*	i	i	i	54%*	i	i
CC(Sc1ncc(C(F)(F)F)cc1Cl)C(=O)NCC1CCCO1 (stereo not given)	i	i	i	i	i	.	.	.
CN(Cc1ccccc1)C(=O)COC(=O)COc1ccc(C#N)cc1	i	i	i	i	i	.	.	.
O=C(Nc1ccc2c(c1)OCCO2)c1cccnc1Oc1ccccc1	i	4.7*	i	i	i	5.5%*	i	i
OCCN(CCO)c1ccc(C(c2ccccc2Cl)c2ccc(N(CCO)CCO)cc2Cl)c(Cl)c1	i	i	i	i	i	i	i	15%*
CCN(CC)CCOc1ccc2c(c1)C(=NO)c1cc(OCCN(CC)CC)ccc1-2	i	i	i	i	i	.	.	.
O=C(NCc1ccco1)C1CCN(c2ccc(S(=O)(=O)N3CCOCC3)cc2[N+](=O)[O-])CC1	i	i	i	i	i	.	.	.
COc1cc2[nH]c3c(N4CCC(C(N)=O)CC4)ncnc3c2cc1OC	i	5.7*	i	i	i	i	i	i
Cc1nc(N2CCCCC2C)c2c(C)c(C(=O)Nc3cccc(C(F)(F)F)c3)sc2n1 (stereo not given)	i	i	i	i	i	.	.	.
CCOCCCNC(=O)CN1C(=O)COc2ccc(S(=O)(=O)N3CCOCC3)cc21	i	27*	i	i	i	6.5%*	i	i
Cc1ccc(C(=O)N/N=C/c2ccc(OC(=O)c3ccccc3Cl)cc2)cn1	i	i	i	i	i	.	.	.
CCn1nc(NS(=O)(=O)c2ccc([N+](=O)[O-])cc2)c2cc3ccccc3nc21	i	i	i	i	i	.	i	i
O=C(C1=C(O)C(=O)N(Cc2ccco2)C1c1ccccc1F)c1cccs1 (stereo not given)	i	i	i	i	i	.	.	.
COc1cc2c(cc1OC)-c1cc(Nc3ccc(C)cc3)nc(=O)n1CC2	i	i	i	i	i	.	i	i
CCOc1ccc(S(=O)(=O)Nc2ncn[nH]2)cc1	i	i	i	i	i	.	.	.
COc1ccc(OCC(O)CNC(=O)/C=C/c2cccc([N+](=O)[O-])c2)cc1 (stereo not given)	i	i	i	i	i	.	.	.
O=C(/C=C/c1ccccc1[N+](=O)[O-])Oc1ccccc1	i	i	i	i	i	.	.	.
CC(C)NCC(O)c1cc(O)cc(O)c1 (stereo not given)	i	4.8*	i	i	i	22%*	52%*	i
O=C(c1cc2n(n1)C(C(F)(F)F)CC(c1ccco1)N2)N1CCc2ccccc2C1 (stereo not given)	i	5.2*	i	i	i	8.0%*	i	28%*
Cc1ccccc1C(=O)N=c1c(C#N)cc2c(=O)n3cccc(C)c3nc2n1Cc1ccco1	i	i	i	i	i	.	.	.
OCC1OC(n2cnc3c(NC4CCCC4)ncnc32)C(O)C1O (stereo not given)	i	4.7*	i	i	i	41%*	i	312%*
COc1ccc(-c2nsc3c(N4CCN(C(=O)c5ccco5)CC4)ncnc23)cc1	i	i	i	i	i	i	i	i
CC(=O)Nc1ccc(NC(=O)CSc2nnc(NC(=O)c3ccc(Br)o3)s2)cc1	i	i	i	i	i	.	.	.
